“And” between values parts separate entries of the source, which are not always exact repeats. Identical values can stand only once.
Key:
[1] = species on record: Homo sapiens; assay: In Vitro Cytotoxicity against BMG-1 (Human glioma cell line with a DNA index of 0.96; wild type TP 53) using MTT assay at 100 uM at 72 hours; No effect on the proliferation kinetics of BMG-1 cells.; format: functional, cell-based
[2] = In Vitro Cytotoxicity against BMG-1 (Human brain malignant glioma cell line with a DNA index of 0.96; wild type TP 53) using Macrocolony assay at 10 uM […]; format: functional
How it was run: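 BMG-1 glioma cells in DMEM with 5% fetal calf serum at 37 °C, exponential phase, 24 h after plating. Drug (0.1, 1, 10 or 100 μM) given for 1 h, then washed off. 200–1200 cells plated and grown 8–10 days at 37 °C in 5% CO2. Colonies fixed in methanol and stained with crystal violet; colonies over 50 cells counted and expressed as percent of control.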

[3] = (§1) In Vitro Cytotoxicity against BMG-1 (Human glioma cell line with a DNA index of 0.96; wild type TP 53) using Irradiation procedures followed by Macrocolony assay at 10 Gy and 10 (uM); format: functional
How it was run: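 Exponentially growing BMG-1 cells, 24 h after plating, given 10 μM ligand 1 h before irradiation. Co-60 gamma irradiation (2, 5 or 10 Gy) at room temperature in growth medium at 0.5–1.2 Gy/min. Cells then plated and colonies of more than 50 cells counted after 8–10 days. Survival expressed as percent of cells irradiated at the same dose without ligand.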

[4] = In Vitro Cytotoxicity against BMG-1 (Human glioma cell line with a DNA index of 0.96; wild type TP 53) using Irradiation procedures followed by Macrocolony assay at 5Gy and 10 (uM) at 24 hr; format: functional; conditions: in the assay text read “growth kinetics” for “Macrocolony assay”
[5] = In Vitro Cytotoxicity against BMG-1 (Human glioma cell line with a DNA index of 0.96; wild type TP 53) using Macrocolony assay (clonogenicity) at 100 uM at 72 hours; format: functional; conditions: read-out: Survival
[6] = tested on: Nucleic Acid; assay: DNA binding property using 100(uM) of calf thymus DNA (CTDNA) and at 10(uM) was determined; format: nucleic-acid assay; conditions: Bos taurus
How it was run: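 Calf thymus DNA (100 μM) with ligand at drug/DNA ratio r = 0.1 (10 μM drug) in 2 mM sodium cacodylate buffer, equilibrated 25 min. Thermal melting by absorbance at 260 nm, heated 25 to 100 °C at 0.5 °C/min; Tm taken as the midpoint of normalized curves, ΔTm relative to DNA alone. UV absorption (200–500 nm) and fluorescence emission spectra also recorded.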

[7] = tested on: Nucleic Acid; assay: DNA binding property using 100(uM) of calf thymus DNA (CTDNA) and at 100(uM) was determined; format: nucleic-acid assay; conditions: Bos taurus
[8] = Percent cell kill against BMG-1 (Human brain malignant glioma cell line with a DNA index of 0.96; wild type TP 53) at 1 hour incubation at 100 (uM)
[9] = In Vitro Cytotoxicity against BMG-1 (Human brain malignant glioma cell line with a DNA index of 0.96; wild type TP 53) using Macrocolony assay (clonogenicity) at 100 uM at 72 hours; format: functional; conditions: read-out: Survival
[10] = as §1; format: functional; remark: listed apart in the source
How it was run: (§2)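 Exponential BMG-1 (24 h after plating) given 10 μM drug 1 h before irradiation. Co-60 gamma rays at room temperature in growth medium, 0.5–1.2 Gy/min, at 2, 5 or 10 Gy. Cells plated for macrocolony assay, 8–10 days at 37 °C in 5% CO2; crystal violet-stained colonies >50 cells counted; survival as percent of irradiated control at each dose.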

[11] = In Vitro Cytotoxicity against BMG-1 (Human glioma cell line with a DNA index of 0.96; wild type TP 53) using Irradiation procedures followed by Macrocolony assay at 2 Gy and 10 (uM); format: functional; how it was run: as §2
[12] = In Vitro Cytotoxicity against BMG-1 (Human glioma cell line with a DNA index of 0.96; wild type TP 53) using Irradiation procedures followed by Macrocolony assay at 5Gy and 10 (uM); format: functional; how it was run: as §2
[13] = In Vitro Cytotoxicity against BMG-1 (Human brain malignant glioma cell line with a DNA index of 0.96; wild type TP 53) using MTT assay at 10 uM at 72 hours; format: functional
How it was run: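 Then MTT at 0.5 mg/mL final for 2 h at 37 °C; formazan dissolved in DMSO; absorbance read at 570 nm against 630 nm reference; results as percent survival.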

[14] = Percent cell kill against BMG-1 (Human brain malignant glioma cell line with a DNA index of 0.96; wild type TP 53) at 1 hour incubation at 10 (uM)
[15] = In Vitro Cytotoxicity against BMG-1 (Human brain malignant glioma cell line with a DNA index of 0.96; wild type TP 53) using MTT assay at 100 uM at 24 hours

SMILES	NA [1]	Protection [2] [%]	Protection [3] [%]	Protection [4] [%]	viability at 100 µM [5] [%]	Lambda-em [6] [nm]	Lambda-ex [6] [nm]	Lambda-em [7]	Lambda-ex [7]	Tm [7] [°C]	ΔTm [7] [°C]	Cell kill % [8] [%]	viability at 100 µM [9] [%]	Survival [10] [%]	Survival [11] [%]	Survival [12] [%]	Killed [13] [%]	Cell kill % [14] [%]	Lysis [15] [%]
COc1ccc(-c2nc3cc(-c4nc5cc(N6CCN(C)CC6)ccc5[nH]4)ccc3[nH]2)cc1OC	No effect on the proliferation kinetics of BMG-1 cells	82	100	84	73	500	340	484 nm	354 nm	76.4	6.4	27							
COc1cc(-c2nc3cc(-c4nc5cc(-c6nc7cc(N8CCN(C)CC8)ccc7[nH]6)ccc5[nH]4)ccc3[nH]2)ccc1O	No effect on the proliferation kinetics of BMG-1 cells	37		100		500	350	418 nm and 441 nm	356 nm and 391 nm	78	8		92	100	24	37			
CCOc1ccc(-c2nc3cc(-c4nc5cc(N6CCN(C)CC6)ccc5[nH]4)ccc3[nH]2)cc1						500	340	484 nm	354 nm	76	6	90	10	15	10	15	35	55	77
